Test results reported in ChEMBL document CHEMBL1123757, “Selective thromboxane synthetase inhibitors and antihypertensive agents. New derivatives of 4-hydrazino-5H-pyridazino[4,5-b]indole, 4-hydrazinopyridazino[4,5-a]indole, and related compounds” (J Med Chem, 1987).

How the values were obtained:
Homo sapiens [1] = species: Homo sapiens; assay: In vitro inhibition of platelet aggregation induced by AA (PRP incubated for 60 minutes at 37 degree C) at 10e-5 M; No significance; format: functional
Procedure, shortened: (§1)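 Human venous blood anticoagulated with 3.8% sodium citrate (1:9). PRP from centrifugation at 800 rpm for 10 min at room temperature. Count adjusted with PPP to […]. Compound in saline with 10% ethylene glycol is added to PRP and incubated at 37 °C before the agonist. Agonists: ADP 2×10^-5 M, AA 0.6 mM, PGH2 2.8 μM, adrenaline 0.6 μM. Born absorbance aggregometry; n = 5.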

Rattus norvegicus [2] = assay: Antihypertensive activity in spontaneously hypertensive rats (SHR) measured by percentage fall in arterial pressure (AP) at 25 mg/kg administered intraperitoneally at 5 h;No significance; format: functional, organism-based; parameters: dose 25 mg/kg; conditions: Artery
Procedure, shortened: (§2)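 Unanesthetized Okamoto-strain SHR, male and female, 8 weeks old, 300–350 g, systolic pressure ≥190 mmHg, heart rate 400–650 beats/min; five animals per dose. Given ip at 2.5 mL/kg, dissolved or suspended in normal saline or saline with 0.2% (carboxymethyl)cellulose and 1.0% Tween 80. Tail AP and CR recorded by mechanical transduction at set times; reported as percentage fall from control.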

Rattus norvegicus [3] = assay: Antihypertensive activity in spontaneously hypertensive rats (SHR) measured by percentage fall in arterial pressure (AP) at 25 mg/kg administered intraperitoneally at 24 h;No significance; format: functional, organism-based; parameters: dose 25 mg/kg; conditions: Artery; procedure, shortened: as §2
Rattus norvegicus [4] = assay: Antihypertensive activity in spontaneously hypertensive rats (SHR) measured by percentage fall in cardiac rhythm (CR) at 25 mg/kg administered intraperitoneally at 3 h;No significance; format: functional, organism-based; parameters: dose 25 mg/kg; conditions: Heart
Procedure, shortened: (§3)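 Conscious SHR (Okamoto strain), 8 weeks old, male and female, 300–350 g, systolic BP ≥190 mmHg, CR 400–650 beats/min. Given ip or po at 2.5 mL/kg in normal saline or saline with 0.2% (carboxymethyl)cellulose and 1.0% Tween 80. Tail AP and CR recorded by mechanical transduction at 1, 3, 5 and 24 h, five animals per dose. Effect expressed as % fall versus control.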

Rattus norvegicus [5] = assay: Antihypertensive activity in spontaneously hypertensive rats (SHR) measured by percentage fall in cardiac rhythm (CR) at 25 mg/kg administered intraperitoneally at 24 h;No significance; format: functional, organism-based; parameters: dose 25 mg/kg; conditions: Heart; procedure, shortened: as §2
Rattus norvegicus [6] = assay: Antihypertensive activity in spontaneously hypertensive rats (SHR) measured by percentage fall in cardiac rhythm (CR) at 25 mg/kg administered intraperitoneally at 5 h;No significance; format: functional, organism-based; parameters: dose 25 mg/kg; conditions: Heart; procedure, shortened: as §3
Rattus norvegicus [7] = assay: Antihypertensive activity in spontaneously hypertensive rats (SHR) measured by percentage fall in arterial pressure (AP) at 25 mg/kg administered intraperitoneally at 1 h;No significance; format: functional, organism-based; parameters: dose 25 mg/kg; conditions: Artery; procedure, shortened: as §2
Homo sapiens [8] = species: Homo sapiens; assay: In vitro inhibition of platelet aggregation induced by […] (PRP incubated for 5 minutes at 37 degree C) at 10e-5 M; No significance; format: functional
Rattus norvegicus [9] = assay: Antihypertensive activity in spontaneously hypertensive rats (SHR) measured by percentage fall in arterial pressure (AP) at 25 mg/kg administered intraperitoneally at 3 h;No significance; format: functional, organism-based; parameters: dose 25 mg/kg; conditions: Artery; procedure, shortened: as §2
Rattus norvegicus [10] = assay: Antihypertensive activity in spontaneously hypertensive rats (SHR) measured by percentage fall in cardiac rhythm (CR) at 25 mg/kg administered intraperitoneally at 1 h;No significance; format: functional, organism-based; parameters: dose 25 mg/kg; conditions: Heart; procedure, shortened: as §2
Rattus norvegicus [11] = assay: Percent fall in systolic blood pressure, directly measured on carotid (iv on the jugular vein) of spontaneously hypertensive rats at 1 mg/kg after 60 minutes; format: functional, Artery
Procedure, shortened: (§4)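 Anesthetized (sodium pentobarbital, 70 mg/kg) male and female Okamoto SHR, 8 weeks old, 300–350 g. Given iv into the jugular vein in normal saline. Arterial pressure and cardiac rhythm are recorded directly from the carotid by polygraph at set times after dosing. Each is expressed as percent change from the pre-dose control value.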

Rattus norvegicus [12] = assay: Percent fall in systolic blood pressure, directly measured on carotid (iv on the jugular vein) of spontaneously hypertensive rats at 1 mg/kg after 30 minutes; format: functional, Artery; procedure, shortened: as §4
Rattus norvegicus [13] = assay: Percent fall in systolic blood pressure, directly measured on carotid (iv on the jugular vein) of spontaneously hypertensive rats at 1 mg/kg after 90 minutes; format: functional, Artery; procedure, shortened: as §4
Rattus norvegicus [14] = assay: Percent fall in systolic blood pressure, directly measured on carotid (iv on the jugular vein) of spontaneously hypertensive rats at 1 mg/kg after 5 minutes; format: functional, Artery; procedure, shortened: as §4
Rattus norvegicus [15] = assay: Percent fall in systolic blood pressure, directly measured on carotid (iv on the jugular vein) of spontaneously hypertensive rats at 1 mg/kg after 45 minutes; format: functional, Artery; procedure, shortened: as §4
Rattus norvegicus [16] = assay: Percent fall in systolic blood pressure, directly measured on carotid (iv on the jugular vein) of spontaneously hypertensive rats at 1 mg/kg after 75 minutes; format: functional, Artery; procedure, shortened: as §4
Rattus norvegicus [17] = assay: Percent fall in systolic blood pressure, directly measured on carotid (iv on the jugular vein) of spontaneously hypertensive rats at 1 mg/kg after 15 minutes; format: functional, Artery; procedure, shortened: as §4
Rattus norvegicus [18] = assay: Percent fall in systolic blood pressure, directly measured on carotid (iv on the jugular vein) of spontaneously hypertensive rats at 1 mg/kg after 10 minutes; format: functional, Artery; procedure, shortened: as §4
Homo sapiens [19] = species: Homo sapiens; assay: In vitro inhibition of platelet aggregation induced by ADP-II (PRP incubated for 5 minutes at 37 degree C) at 10e-5 M; No significance; format: functional; procedure, shortened: as §1
Homo sapiens [20] = species: Homo sapiens; assay: In vitro inhibition of platelet aggregation induced by ADP-II (PRP incubated for 60 minutes at 37 degree C) at 10e-5 M; format: functional; conditions: 1 h; procedure, shortened: as §1
Rattus norvegicus [21] = assay: Antihypertensive activity in spontaneously hypertensive rats (SHR) measured by percentage fall in cardiac rhythm (CR) at 25 mg/kg administered intraperitoneally at 24 h; format: functional, Heart; conditions: route intraperitoneal; procedure, shortened: as §2
Rattus norvegicus [22] = assay: Antihypertensive activity in spontaneously hypertensive rats (SHR) measured by percentage fall in cardiac rhythm (CR) at 25 mg/kg administered intraperitoneally at 3 h; format: functional, Heart; conditions: route intraperitoneal; procedure, shortened: as §2
Rattus norvegicus [23] = assay: Antihypertensive activity in spontaneously hypertensive rats (SHR) measured by percentage fall in arterial pressure (AP) at 25 mg/kg administered intraperitoneally at 3 h; format: functional, Artery; conditions: route intraperitoneal; procedure, shortened: as §2
Rattus norvegicus [24] = assay: Antihypertensive activity in spontaneously hypertensive rats (SHR) measured by percentage fall in arterial pressure (AP) at 25 mg/kg administered intraperitoneally at 5 h; format: functional, Artery; conditions: route intraperitoneal; procedure, shortened: as §2

COc1ccc2c(c1)cc1c(NN)nncn12
inhibition (Homo sapiens [1]): No significant values | Decrease in AP (Rattus norvegicus [2]): No significant values | Decrease in AP (Rattus norvegicus [3]): No significant values | Decrease in CR (Rattus norvegicus [4]): No significant values | Decrease in CR (Rattus norvegicus [5]): No significant values | Decrease in CR (Rattus norvegicus [6]): No significant values | Decrease in AP (Rattus norvegicus [7]): No significant values | inhibition (Homo sapiens [8]): No significant values | Decrease in AP (Rattus norvegicus [9]): No significant values | Decrease in CR (Rattus norvegicus [10]): No significant values

NNc1[nH]ncc2c3cc(O)ccc3nc1-2
Decrease in blood pressure (Rattus norvegicus [11]): 67% | Decrease in blood pressure (Rattus norvegicus [12]): 56% | Decrease in blood pressure (Rattus norvegicus [13]): 56% | Decrease in blood pressure (Rattus norvegicus [14]): 33% | Decrease in blood pressure (Rattus norvegicus [15]): 56% | Decrease in blood pressure (Rattus norvegicus [16]): 56% | Decrease in blood pressure (Rattus norvegicus [17]): 60% | Decrease in blood pressure (Rattus norvegicus [18]): 44%

COc1ccc2c(c1)cc1c(S)nncn12
inhibition (Homo sapiens [19]): No significant values | inhibition (Homo sapiens [1]): No significant values | inhibition at 10 µM (Homo sapiens [20]): 100% | inhibition (Homo sapiens [8]): No significant values

COc1ccc2[nH]c3c(N/N=C\c4ccccc4)nncc3c2c1
Decrease in CR (Rattus norvegicus [21]): -13% | Decrease in CR (Rattus norvegicus [22]): -20% | Decrease in AP (Rattus norvegicus [23]): 6% | Decrease in AP (Rattus norvegicus [24]): 8%
